Assays:
[1] = folding enthalpy; higher = less favourable; fluorescence melt of hairpins on a sequencing array, two-state fit; settings: sodium 0.088 M
Procedure, shortened: (§1)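 In 50 mM Na-HEPES pH 8.0 containing 25 mM NaCl, hairpins from the library on a sequenced MiSeq flow cell were imaged for Cy3 fluorescence at 2.5 °C steps up to 60 °C, with Cy3 and quencher oligos annealed. After normalisation to pre-quench Cy3 and to control constructs, two-state fits with bootstrapping gave melting temperature and folding enthalpy. Four replicates were combined by inverse-variance weighting, and fitted temperatures were shifted up by 9.35 °C to match UV melts.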

[2] = melting temperature; fluorescence melt of hairpins on a sequencing array, two-state fit, raised by 9.35 °C to match UV melts; settings: sodium 0.088 M
Procedure, shortened: as §1

| Sequence | folding enthalpy [1] [kcal/mol] | Tm [2] [°C] |
| --- | --- | --- |
| GTTGAGGAAACTCAAC ((((((....)))))) | -32.2 | 53.4 |
| GTTGAGGCGAAAGCCAAC (((..(((....)))))) | -14.6 | 40.7 |
| GTTGAGGGAAACCTCGAC ((.((((....)))).)) | -29.5 | 49.8 |
| GTTGATACGAAAGTAAAC (((..(((....)))))) | -8.92 | 25.8 |
| GTTGATCGAAAGATAAAC (((.(((....))).))) | -25.1 | 40 |
| GTTGATGGAAACATTGAC ((..(((....)))..)) | -13.7 | 29.5 |
| GTTGATGGAAACGTCAAC (((((.(....).))))) | -42.9 | 47.1 |
| GTTGCAGGAAACTGTAGC (.(.(((....))).).) | -19.9 | 32.6 |
| GTTGCCCCGAAAGGGAAC (((..(((....)))))) | -14.2 | 39.2 |
| GTTGCCCGAAAGGGAAC (((.(((....)))))) | -15.6 | 47.6 |
| GTTGCCCGAAAGGGGAAC (((.(((....))).))) | -34.2 | 62.1 |
| GTTGCCCGAAAGGGTAAC (((.(((....))).))) | -31.6 | 60.9 |
| GTTGCCGAAAGGCGAAC ((((((....))).))) | -13.8 | 50.3 |
| GTTGCCGGAAACGGTGAC ((..(((....)))..)) | -22.8 | 47.8 |
| GTTGCGGGAAACCGTAGC (.(.(((....))).).) | -24.5 | 36.1 |
| GTTGCGGGAAACTGCGAC ((.((.(....).)).)) | -11 | 38 |
| GTTGCTGGAAACAACAAC ((((.((....)).)))) | -29.2 | 38.8 |
| GTTGCTGGAAACAGCAAC (((((((....))))))) | -62.8 | 65.8 |
| GTTGGAGGAAACTCCGAC ((.((((....)))).)) | -40.7 | 52.8 |
| GTTGGAGGAAACTCTAAC (((.(((....))).))) | -27.1 | 39.9 |
| GTTGGCGAAAGCCAGAAC ((((((....)))..))) | -8.8 | 35.1 |
| GTTGGCGAAAGCCCAAC ((((((....))).))) | -16.3 | 50.7 |
| GTTGGCGGAAACGTCAAC ((((.((....)).)))) | -36.7 | 56.8 |

| Sequence | folding enthalpy [1] [kcal/mol] | Tm [2] [°C] |
| --- | --- | --- |
| GTTGGGCGAAAGCCGAAC (((.(((....))).))) | -19.5 | 53.2 |
| GTTGGGGAAACCCAAC ((((((....)))))) | -36.8 | 60 |
| GTTGGGGGAAACCCCAGC (.(((((....))))).) | -17.3 | 49.8 |
| GTTGGTGGAAACATCAGC (.((.((....)).)).) | -18.8 | 31.4 |
| GTTGTACGAAAGTATAAC (((.(((....))).))) | -26.9 | 47.6 |
| GTTGTAGGAAACTACAGC (.(((((....))))).) | -25.8 | 42 |
| GTTGTCCGAAAGGAAAC (((.(((....)))))) | -20.4 | 37.8 |
| GTTGTCGAAAGACAAAC ((((((....))).))) | -14.2 | 48.9 |
| GTTGTCGAAAGACCGAAC ((((((....)))..))) | -11.3 | 28.8 |
| GTTGTCGAAAGACGAAAC ((((((....)))..))) | -9.08 | 29.1 |
| GTTGTCGAAAGACTCAAC ((((((....)))..))) | -11.7 | 27.7 |
| GTTGTCGGAAACGATGAC ((..(((....)))..)) | -16 | 40.4 |
| GTTGTGCCGAAAGGCAAC (((..(((....)))))) | -19.6 | 53 |
| GTTGTGGCGAAAGCCAAC (((..(((....)))))) | -18.3 | 53.7 |
| GTTGTGGGAAACCACAAC (((((((....))))))) | -46 | 63.1 |
| GTTGTGGGAAACCACGAC ((.((((....)))).)) | -30.8 | 52.7 |
| GTTGTGGGAAACCGTAAC (((..((....))..))) | -13 | 29.2 |
| GTTGTTCCGAAAGGAAAC (((..(((....)))))) | -20.5 | 49.1 |
| GTTGTTCGAAAGAATAAC (((.(((....))).))) | -31.6 | 45.6 |
| GTTGTTGAAAAACAAC ((((((....)))))) | -38.2 | 51.9 |
| GTTGTTGCGAAAGCAAAC (((..(((....)))))) | -21.7 | 53.1 |
| GTTGTTGGAAACAACAGC (.(((((....))))).) | -13.2 | 52.8 |
| GTTGTTGGAAACAGCAAC ((((.((....)).)))) | -16.7 | 45.3 |

| Sequence | folding enthalpy [1] [kcal/mol] | Tm [2] [°C] |
| --- | --- | --- |
| GTTGTTGGAAACGACAAC (((((.(....).))))) | -8.7 | 48.4 |
| GTTGTTTCGAAAGAAAAC (((..(((....)))))) | -32.9 | 41.8 |
| GTTTAACGAAAGTTAAC (((.(((....)))))) | -14.6 | 37.1 |
| GTTTACCGAAAGGTGAAC (((.(((....))).))) | -33 | 51.4 |
| GTTTACGAAAGTAAAAAC ((((((....)))..))) | -12 | 29.5 |
| GTTTACGAAAGTAAAAC ((((((....))).))) | -16.8 | 38.4 |
| GTTTACGAAAGTATAAC ((((((....))).))) | -12.8 | 32.4 |
| GTTTAGCCGAAAGGCAAC (((..(((....)))))) | -8.63 | 33.7 |
| GTTTAGCGAAAGCTCAAC (((.(((....))).))) | -20.6 | 41.7 |
| GTTTAGGCGAAAGCCAAC (((..(((....)))))) | -10.1 | 33.3 |
| GTTTATGGAAACATGAAC (((.(((....))).))) | -31.3 | 35.7 |
| GTTTCCACGAAAGTGAAC (((..(((....)))))) | -8.62 | 27.2 |
| GTTTCCGCGAAAGCGAAC (((..(((....)))))) | -9.18 | 23.6 |
| GTTTCCGGAAACGGAAAC (((((((....))))))) | -46.4 | 64.6 |
| GTTTCGCGAAAGCGTAAC (((.(((....))).))) | -21.9 | 48.6 |
| GTTTCGGAAACGAAAC ((((((....)))))) | -35.9 | 56.9 |
| GTTTCTGGAAACAGGAAC (((.(((....))).))) | -30.4 | 43.6 |
| GTTTGACCGAAAGGTAAC (((..(((....)))))) | -11.6 | 32.4 |
| GTTTGAGAAATCAAAC ((((((....)))))) | -27.6 | 47 |
| GTTTGAGGAAACTCAAGC (.(((((....))))).) | -25.1 | 40.5 |
| GTTTGAGGAAACTCGAAC (((.(((....))).))) | -31.7 | 45.6 |
| GTTTGCCGAAAGGCAAC (((.(((....)))))) | -10.7 | 50.4 |

Source: the array DNA melting data of Ke et al. (doi:10.1101/2024.01.08.574731)
